This passage reports Activity and IC50 results from ChEMBL document CHEMBL1147707, “Novel substituted naphthalen-1-yl-methanone derivatives as anti-hyperglycemic agents” (Bioorg Med Chem Lett, 2006).

SMILES strings stand for the structures.

The subject of assay [1] is Rattus norvegicus. The experiment in a line: Antihyperglycemic activity in sucrose-loaded Sprague-Dawley rat at 100 mg/kg. The assay is classed as functional. Summed up: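 Male rats (169 ± 20 g) fasted 16 h; those with glucose 60–80 mg/dl, in groups of five to six, received compound orally as a 1.0% gum acacia suspension at 100 mg/kg, and controls got vehicle alone. Sucrose (10.0 g/kg, oral) followed 30 min later. Glucose was read at 30, 60, 90 and 120 min, and % fall was taken from AUC versus control (active if p < 0.05).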

Assay [2] has as its target Glucagon receptor (Homo sapiens, UniProt P47871). The assay can be described thus: Inhibition of [125I]glucagon binding to glucagon receptor.
Assay [3] deals with Rattus norvegicus. The experiment in a line: Antihyperglycemic activity in sucrose charged streptozotocin-induced beta cell damaged diabetic Sprague-Dawley rat at 100 mg/kg. Type of assay: functional. Summed up:
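Overnight-fasted male rats got streptozotocin at 60 mg/kg i.p., freshly dissolved in 100 mM citrate buffer pH 4.5. Those with glucose 150–250 mg/dl at 48 h were grouped. Each rat was given sucrose at 2.5 g/kg after test-sample treatment. Glucose was measured at 30, 60, 90, 120, 180, 240 and 300 min and 24 h after dosing, with food withheld.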

Sequence of Glucagon receptor (P47871 whole entry): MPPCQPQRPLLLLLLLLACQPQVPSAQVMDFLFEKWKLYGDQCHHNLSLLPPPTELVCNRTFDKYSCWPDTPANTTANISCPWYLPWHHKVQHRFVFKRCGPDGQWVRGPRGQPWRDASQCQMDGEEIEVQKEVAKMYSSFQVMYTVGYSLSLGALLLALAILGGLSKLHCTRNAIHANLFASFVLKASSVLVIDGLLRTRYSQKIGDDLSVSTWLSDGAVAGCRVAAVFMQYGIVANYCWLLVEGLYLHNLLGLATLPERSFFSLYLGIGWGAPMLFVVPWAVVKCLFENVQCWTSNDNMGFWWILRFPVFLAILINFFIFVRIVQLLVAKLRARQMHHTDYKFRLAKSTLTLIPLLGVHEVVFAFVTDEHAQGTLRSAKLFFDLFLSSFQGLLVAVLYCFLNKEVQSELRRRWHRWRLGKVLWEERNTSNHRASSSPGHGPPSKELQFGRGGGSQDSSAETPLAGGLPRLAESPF

The compound `CN(C)C(=N)NC(=N)N` [METFORMIN] came in with an Activity in assay [1] of 12.9%.
Turning to `COc1ccc(NCCCOc2ccc(C(=O)c3cccc4ccccc34)cc2)cc1`, the Activity in assay [1] is 16.17%; in assay [3], 12.6%. In addition, the IC50 (as a rule, the concentration needed to halve the response being measured) in assay [2] was 35 µM.
The matching figures for `O=C(c1ccc(OCCN2CCCC2)cc1)c1cccc2ccccc12`: 17.2%, 17% and 55 µM.
On to `COc1ccc(Cl)cc1C(=O)NCCc1ccc(S(=O)(=O)NC(=O)NC2CCCCC2)cc1` [GLYBURIDE], for which the Activity in assay [1] was found to be 33.7%; in assay [3], 29%.
Take `O=C(c1ccc(OCCCCl)cc1)c1cccc2ccccc12`: the Activity in assay [1] is listed as 22%; in assay [3], 8.5%.
On the same counts, the results for `O=C(c1ccc(OCCCNCc2ccccc2)cc1)c1cccc2ccccc12` are 8.06% and 7.5%.
Take `COc1ccc(NCCOc2ccc(C(=O)c3cccc4ccccc34)cc2)cc1`: the figures for the Activity in assay [1] and in assay [3] were 9.71% and 9.2%, respectively.
The matching figures for `O=C(c1ccc(OCCNCc2ccccc2)cc1)c1cccc2ccccc12`: 14.9% and 5.6%.
With `O=C(c1ccc(OCCNC2CCCCC2)cc1)c1cccc2ccccc12`, in assay [1], the Activity is listed as 7.16%.
On the same count and under the same terms, then `O=C(c1ccc(OCCCNC2CCCCC2)cc1)c1cccc2ccccc12`, with 11.16%; and `O=C(c1ccc(OCCCl)cc1)c1cccc2ccccc12`, with 24%.
Turning to `O=C(c1ccc(OCCCN2CCCCC2)cc1)c1cccc2ccccc12`, the Activity in assay [1] was 7.16%; in assay [3] it was 6.8%.
Consider `O=C(c1ccc(OCCCN2CCCC2)cc1)c1cccc2ccccc12`, for which the Activity is listed as 28.8% in assay [1] and 27% in assay [3]. The compound further displayed a 50% inhibitory concentration (IC50) in assay [2] of 17 µM.
As for `CCN(CC)CCOc1ccc(C(=O)c2cccc3ccccc23)cc1`, in assay [1], the Activity is reported as 7.21%.
For the compound `Cc1ccc(S(=O)(=O)NC(=O)NN2CC3CCCC3C2)cc1` (stereo not given) [GLICLAZIDE], the Activity in assay [1] amounted to 40.4%; in assay [3] it was 27.7%.
On the same counts, the results for `O=C(c1ccc(OCCN2CCCCC2)cc1)c1cccc2ccccc12` are 15.4% and 11.3%.
